Assay [1] has as its target T1, Glucocorticoid receptor (Homo sapiens, UniProt P04150).
T1 sequence (P04150 whole entry): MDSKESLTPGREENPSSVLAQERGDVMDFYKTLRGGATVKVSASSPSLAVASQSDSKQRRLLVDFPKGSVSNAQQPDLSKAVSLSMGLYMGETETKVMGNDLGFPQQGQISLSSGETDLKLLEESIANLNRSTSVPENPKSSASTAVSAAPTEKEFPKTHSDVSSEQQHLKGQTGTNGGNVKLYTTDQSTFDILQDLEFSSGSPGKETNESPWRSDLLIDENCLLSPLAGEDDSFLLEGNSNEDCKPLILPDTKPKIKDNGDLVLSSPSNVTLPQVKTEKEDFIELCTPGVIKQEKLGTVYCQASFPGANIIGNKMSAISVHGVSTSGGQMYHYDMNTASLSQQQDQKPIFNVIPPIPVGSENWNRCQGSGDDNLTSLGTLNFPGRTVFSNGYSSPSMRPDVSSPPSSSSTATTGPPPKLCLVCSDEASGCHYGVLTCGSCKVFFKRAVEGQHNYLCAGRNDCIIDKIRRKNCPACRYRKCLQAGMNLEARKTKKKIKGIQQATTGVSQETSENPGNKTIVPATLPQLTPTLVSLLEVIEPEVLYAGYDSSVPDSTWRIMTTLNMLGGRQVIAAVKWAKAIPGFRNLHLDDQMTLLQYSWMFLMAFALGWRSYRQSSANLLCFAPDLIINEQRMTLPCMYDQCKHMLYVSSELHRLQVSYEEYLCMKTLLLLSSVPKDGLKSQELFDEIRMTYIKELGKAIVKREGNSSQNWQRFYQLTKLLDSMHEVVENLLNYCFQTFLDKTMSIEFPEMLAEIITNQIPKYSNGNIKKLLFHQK
The experiment in a line: Antagonist activity at human GR expressed in CV1 cells by GRE activation assay. The class given is functional, cell-based, CV-1.

The test system of assay [2] is RPMI-8226. The experiment in a line: Antiproliferative activity against human RPMI8226 cells after 4 days. The class given is functional, cell-based. As to conditions: RPMI-8226, 96 h.
The test system of assay [3] is RPMI-8226. The experiment in a line: Antiproliferative activity against human RPMI8226 cells after 4 days relative to Dexamethasone. The class given is functional.
In assay [4] the target is T1, Glucocorticoid receptor. Kind of assay: Agonist activity at human GR expressed in CV1 cells by GRE activation assay. The class given is functional, cell-based, CV-1.
The target of assay [5] is T1, Glucocorticoid receptor. Kind of assay: Activity at human GR expressed in NHDFneo cells assessed as inhibition of IL-6 production. It is filed as cell-based.
Assay [6] has as its target T2, Mineralocorticoid receptor (Homo sapiens, UniProt P08235).
T2 sequence (P08235 whole entry): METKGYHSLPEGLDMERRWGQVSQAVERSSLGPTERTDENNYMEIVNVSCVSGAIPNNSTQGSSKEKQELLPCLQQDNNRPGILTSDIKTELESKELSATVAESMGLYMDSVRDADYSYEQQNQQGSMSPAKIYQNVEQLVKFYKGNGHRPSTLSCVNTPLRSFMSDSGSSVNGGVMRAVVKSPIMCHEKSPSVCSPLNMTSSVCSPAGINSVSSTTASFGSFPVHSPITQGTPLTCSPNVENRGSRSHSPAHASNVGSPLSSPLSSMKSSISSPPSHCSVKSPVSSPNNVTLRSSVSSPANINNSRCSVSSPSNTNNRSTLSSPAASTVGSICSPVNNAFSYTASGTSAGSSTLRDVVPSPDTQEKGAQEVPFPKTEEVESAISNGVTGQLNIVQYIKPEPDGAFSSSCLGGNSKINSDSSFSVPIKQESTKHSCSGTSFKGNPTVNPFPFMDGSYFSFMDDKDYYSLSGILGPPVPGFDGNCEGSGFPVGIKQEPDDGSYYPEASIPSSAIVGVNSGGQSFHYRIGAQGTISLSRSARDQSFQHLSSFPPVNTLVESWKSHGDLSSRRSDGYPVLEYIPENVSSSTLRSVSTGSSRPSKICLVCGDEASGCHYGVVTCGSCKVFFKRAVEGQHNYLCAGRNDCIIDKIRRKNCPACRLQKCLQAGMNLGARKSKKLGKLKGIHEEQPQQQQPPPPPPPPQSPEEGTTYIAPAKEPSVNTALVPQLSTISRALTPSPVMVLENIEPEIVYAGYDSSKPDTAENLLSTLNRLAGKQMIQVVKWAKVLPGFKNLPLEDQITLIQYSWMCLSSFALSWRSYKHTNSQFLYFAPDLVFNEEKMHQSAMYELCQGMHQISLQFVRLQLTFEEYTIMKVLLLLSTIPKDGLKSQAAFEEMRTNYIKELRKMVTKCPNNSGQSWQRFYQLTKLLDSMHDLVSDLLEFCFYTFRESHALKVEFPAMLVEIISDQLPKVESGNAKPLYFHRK
The experiment in a line: Binding affinity to MR. The procedure, abridged: (§1)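 Competitive binding assays on PR and MR. Values are means of at least three separate experiments, each with triplicate determinations, ± SEM. A value without SEM comes from a single determination.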

For another assay, the target named is T3, Progesterone receptor (Homo sapiens, UniProt P06401).
T3 sequence (P06401 whole entry): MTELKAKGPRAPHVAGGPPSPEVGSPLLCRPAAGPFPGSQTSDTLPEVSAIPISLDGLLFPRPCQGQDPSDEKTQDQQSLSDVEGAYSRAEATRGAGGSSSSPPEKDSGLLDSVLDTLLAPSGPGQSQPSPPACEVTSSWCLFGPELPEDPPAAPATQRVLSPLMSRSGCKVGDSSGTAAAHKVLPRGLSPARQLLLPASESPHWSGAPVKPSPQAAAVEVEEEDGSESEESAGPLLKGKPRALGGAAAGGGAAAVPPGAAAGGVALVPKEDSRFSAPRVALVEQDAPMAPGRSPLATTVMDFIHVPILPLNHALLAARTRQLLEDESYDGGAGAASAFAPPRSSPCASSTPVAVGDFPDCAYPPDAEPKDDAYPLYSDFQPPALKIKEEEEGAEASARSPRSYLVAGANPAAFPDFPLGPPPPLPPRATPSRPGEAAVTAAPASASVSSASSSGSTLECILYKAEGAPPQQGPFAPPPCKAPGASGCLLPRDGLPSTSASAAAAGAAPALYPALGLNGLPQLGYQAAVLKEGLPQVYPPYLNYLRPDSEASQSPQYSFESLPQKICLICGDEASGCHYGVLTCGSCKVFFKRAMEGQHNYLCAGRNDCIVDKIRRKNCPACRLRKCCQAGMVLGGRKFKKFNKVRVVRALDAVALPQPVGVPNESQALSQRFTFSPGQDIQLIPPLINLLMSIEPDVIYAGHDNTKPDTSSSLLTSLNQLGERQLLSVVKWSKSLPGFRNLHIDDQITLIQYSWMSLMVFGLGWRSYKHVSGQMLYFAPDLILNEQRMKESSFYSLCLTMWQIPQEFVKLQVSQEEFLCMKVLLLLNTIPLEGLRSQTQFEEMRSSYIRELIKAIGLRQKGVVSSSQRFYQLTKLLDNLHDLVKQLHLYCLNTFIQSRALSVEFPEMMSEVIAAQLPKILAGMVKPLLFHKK
The experiment in a line: Binding affinity to PR. In a few lines:
as §1

Assay [7] concerns the target T1, Glucocorticoid receptor. Kind of assay: Binding affinity to GR.
Another assay has as its target T4, Androgen receptor (Homo sapiens, UniProt P10275).
T4 sequence (P10275 whole entry): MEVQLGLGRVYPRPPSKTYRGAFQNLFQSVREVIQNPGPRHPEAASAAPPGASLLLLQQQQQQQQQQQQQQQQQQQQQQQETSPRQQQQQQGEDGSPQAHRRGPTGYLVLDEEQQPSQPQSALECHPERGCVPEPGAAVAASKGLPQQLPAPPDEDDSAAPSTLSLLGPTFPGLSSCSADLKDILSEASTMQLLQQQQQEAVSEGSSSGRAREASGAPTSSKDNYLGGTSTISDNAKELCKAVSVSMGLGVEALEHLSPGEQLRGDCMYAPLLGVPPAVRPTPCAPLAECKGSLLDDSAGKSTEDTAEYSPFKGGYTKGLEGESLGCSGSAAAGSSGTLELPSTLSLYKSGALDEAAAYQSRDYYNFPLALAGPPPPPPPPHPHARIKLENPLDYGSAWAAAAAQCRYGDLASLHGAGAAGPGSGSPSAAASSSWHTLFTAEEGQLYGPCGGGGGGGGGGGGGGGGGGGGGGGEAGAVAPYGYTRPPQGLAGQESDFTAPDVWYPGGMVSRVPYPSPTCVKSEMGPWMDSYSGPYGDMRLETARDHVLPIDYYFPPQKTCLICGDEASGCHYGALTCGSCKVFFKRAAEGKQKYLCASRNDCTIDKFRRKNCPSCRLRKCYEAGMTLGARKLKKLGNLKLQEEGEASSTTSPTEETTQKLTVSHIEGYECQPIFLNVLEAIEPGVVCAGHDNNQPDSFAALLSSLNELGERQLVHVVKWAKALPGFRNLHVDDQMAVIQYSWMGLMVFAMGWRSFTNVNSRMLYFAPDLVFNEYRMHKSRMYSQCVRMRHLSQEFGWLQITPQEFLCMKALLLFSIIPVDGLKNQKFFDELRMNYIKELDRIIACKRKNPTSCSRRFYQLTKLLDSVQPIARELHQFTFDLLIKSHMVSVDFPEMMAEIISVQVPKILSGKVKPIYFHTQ
Kind of assay: Binding affinity to AR.

As to `CCCCC(O)c1ccsc1/C=C1\Oc2ccc(O)c(OC)c2-c2ccc3c(c21)C(C)=CC(C)(C)N3` (racemic), the EC50 on Glucocorticoid receptor [1] came to 0.6 nM. This lies in the sub-nanomolar range.
Same read-out and setting: as for `COc1c(O)ccc2c1-c1ccc3c(c1/C(=C/c1sccc1C(=O)C1CCCCC1)O2)C(C)=CC(C)(C)N3`, the figure is 0.4 nM; as for `COc1c(O)ccc2c1-c1ccc3c(c1/C(=C/c1sccc1C(O)C(F)(F)F)O2)C(C)=CC(C)(C)N3` (stereo in doubt; (-)-15), 1.4 nM.
`COc1c(O)ccc2c1-c1ccc3c(c1/C(=C/c1sccc1CNCC(F)(F)F)O2)C(C)=CC(C)(C)N3`: the values for the IC50 with RPMI-8226 [2] and on Glucocorticoid receptor [5] were 18 nM and 0.9 nM, respectively. In the assay on RPMI-8226 [3], this compound yielded an Efficacy of 96%. At Glucocorticoid receptor [4], the EC50 is 0.5 nM.
Turning to `CCO/N=C(\C)c1ccsc1/C=C1\Oc2ccc(O)c(OC)c2-c2ccc3c(c21)C(C)=CC(C)(C)N3`, the IC50 in the assay with RPMI-8226 [2] stood at 16 nM; at Glucocorticoid receptor [5], 0.5 nM. This compound returned an Efficacy in the assay with RPMI-8226 [3] of 98%. Also, the results for the EC50 at Glucocorticoid receptor [4] and on Glucocorticoid receptor [1] were 0.4 nM and 1.9 nM, respectively.
For `COc1c(O)ccc2c1-c1ccc3c(c1/C(=C/c1sccc1COCCO)O2)C(C)=CC(C)(C)N3`, the IC50 in the assay on RPMI-8226 [2] stood at 22 nM; on Glucocorticoid receptor [5], 1 nM. Further, the Efficacy with RPMI-8226 [3] is 98%. This compound also gave a half-maximal effective concentration (EC50) on Glucocorticoid receptor [4] of 1.6 nM.
Regarding `COc1c(O)ccc2c1-c1ccc3c(c1/C(=C/c1sccc1C(C)O)O2)C(C)=CC(C)(C)N3` (racemic), the Ki in assay [6] worked out at 410 nM; at Progesterone receptor it was 2290 nM; on Glucocorticoid receptor [7], 1.2 nM; on Androgen receptor, 1530 nM. This compound yielded an EC50 on Glucocorticoid receptor [1] of 1.3 nM.
Regarding `COC(=O)c1ccsc1/C=C1\Oc2ccc(O)c(OC)c2-c2ccc3c(c21)C(C)=CC(C)(C)N3`, the half-maximal inhibitory concentration (IC50) with RPMI-8226 [2] stood at 27 nM; on Glucocorticoid receptor [5], 1.8 nM. In the assay with RPMI-8226 [3], this compound registered an Efficacy of 95%. At Glucocorticoid receptor [4], this compound displayed an EC50 of 1.4 nM.
Consider `CC/C=C(\C)c1ccsc1/C=C1\Oc2ccc(O)c(OC)c2-c2ccc3c(c21)C(C)=CC(C)(C)N3`, for which the IC50 was determined as 22 nM with RPMI-8226 [2] and 6.1 nM on Glucocorticoid receptor [5]. Besides, the Ki in [6] turned out to be 42 nM; on Progesterone receptor, 57 nM; at Glucocorticoid receptor [7], 4.4 nM; on Androgen receptor it was 346 nM. For the same compound, the Efficacy with RPMI-8226 [3] is given as 94%. Further, the EC50 at Glucocorticoid receptor [4] is 0.5 nM.
`COc1c(O)ccc2c1-c1ccc3c(c1/C(=C/c1sccc1/C(C)=N/O)O2)C(C)=CC(C)(C)N3`: the IC50 was 9.9 nM with RPMI-8226 [2] and 1.1 nM at Glucocorticoid receptor [5]. In addition, the Ki in [6] is 21 nM; at Progesterone receptor it was 790 nM; at Glucocorticoid receptor [7], 0.6 nM; at Androgen receptor, 290 nM. The compound also yielded an Efficacy in the assay on RPMI-8226 [3] of 96%. Moreover, the response at Glucocorticoid receptor [4] was half-maximal at 5 nM (EC50).
On Glucocorticoid receptor [1], `COc1c(O)ccc2c1-c1ccc3c(c1/C(=C/c1sccc1C(O)C(F)(F)F)O2)C(C)=CC(C)(C)N3` (single isomer, unassigned; (+)) returned an EC50 of 0.2 nM.
In turn, `C[C@@H]1C[C@H]2[C@@H]3CCC4=CC(=O)C=C[C@]4(C)[C@@]3(F)[C@@H](O)C[C@]2(C)[C@@]1(O)C(=O)CO` [DEXAMETHASONE] came in with an IC50 with RPMI-8226 [2] of 6.5 nM. The compound also registered an Efficacy in the assay on RPMI-8226 [3] of 100%.
`COc1c(O)ccc2c1-c1ccc3c(c1/C(=C/c1sccc1C(=O)N1CCCCC1)O2)C(C)=CC(C)(C)N3`: the IC50 worked out at 16 nM in the assay with RPMI-8226 [2] and 1 nM at Glucocorticoid receptor [5]. The compound further displayed an Efficacy in the assay on RPMI-8226 [3] of 95%. The compound further showed an EC50 at Glucocorticoid receptor [4] of 0.3 nM.
The corresponding values for `COc1c(O)ccc2c1-c1ccc3c(c1/C(=C/c1sccc1C(C)=O)O2)C(C)=CC(C)(C)N3` are 16 nM, 0.3 nM, 95% and 0.6 nM.
On to `COc1c(O)ccc2c1-c1ccc3c(c1/C(=C/c1sccc1C#N)O2)C(C)=CC(C)(C)N3`, for which the IC50 with RPMI-8226 [2] was 14 nM; at Glucocorticoid receptor [5], 0.8 nM. The compound also yielded an Efficacy in the assay with RPMI-8226 [3] of 87%. Moreover, at Glucocorticoid receptor [4], the EC50 was found to be 0.2 nM.

Source of the values: ChEMBL document CHEMBL1148778, “Synthesis and characterization of nonsteroidal glucocorticoid receptor modulators for multiple myeloma” (J Med Chem, 2007).
